From paper PMC3351724 (Journal of Medicinal Chemistry, 2012)

Legend:
[1] = In vivo pharmacokinetic parameters; conditions: parent 8b in rat after oral administration of the 8b salt, 20 mg/kg
Procedure, shortened: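 Rats dosed orally at 20 mg/kg with the test form; parent compound measured in plasma. Parameters derived: Cmax, Tmax, half-life, volume of distribution, AUC0-t and calculated total clearance (ClT).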

[2] = Human liver microsomal incubations; format: in vitro ADME
Procedure, shortened: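 Test compound at 1 µM incubated with human liver microsomes (1 mg/mL) plus NADPH; samples taken at 0, 10, 30 and 60 min; parent compound remaining measured.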

[3] = system: 3D7 strain of P. falciparum; assay: In vitro antimalarial activity versus 3D7 Plasmodium falciparum; format: cell-based; conditions: 3D7, read-out: IC50 (nM) 3D7 ± SD, 3D7 strain of P. falciparum

Cc1c(-c2ccc(-c3ccc(OC(F)(F)F)cc3)nc2)[nH]c2ccccc2c1=O [8b]
ClT [1]: 4.605 mL/min/kg
parent compound present after 60 min incubation ([2]; 1 μM, human liver microsomes 1 mg/mL, NADPH, 60 min): Greater than 60%
CLint scaled at 1 µM ([2]; human, liver microsomes): 1.78 mL/min/kg

CCOC(=O)c1c(-c2ccc(-c3ccc(OC(F)(F)F)cc3)nc2)[nH]c2ccccc2c1=O [compound 21]
IC50 [3]: 103 nM

O=c1c(CO)c(-c2ccc(-c3ccc(OC(F)(F)F)cc3)nc2)[nH]c2ccccc12 [compound 22]
IC50 [3]: 987 nM
